In the library only some 2% were active in any assay of this set; here they are far more common.
Xi reactivation: activators of inactive X chromosome reactivation, primary screen, imaging, XiGFP fibroblasts, GFP high-content imaging, set 2. XiGFP mouse fibroblasts, % GFP-positive cells imaging, 3 d; cells co-treated with 5-aza-dC sensitizer; scaled so ellipticine positive control = 100%. activation, % at 7.58 µM. 0.055% of 360,000 active;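 active means mean normalized replicate activation at least 10% and every replicate at or above 10%; inconclusive means only one of the two criteria met; inactive means mean below 10% and not all replicates reach 10%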
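Assay system – SV40-immortalized XiGFP fibroblast cells, line 68-5-11 · Buffer or medium – DMEM supplemented with 5-aza-dC as sensitizing agent · Dosing – one concentration, pinned · Benchmarks – positive control ellipticine, 6 µM final · Times – 3 days compound exposure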
S100A4 MyoIIA: inhibitors of S100A4-myosin IIA peptide binding, primary screen, biochemical, fluorescence polarization, TAMRA-MyoIIA peptide | inhibition, % at 10.7 µM | 0.14% of 360,000 active | AID 652163, 2013;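 active means mean inhibition of at least 70% across replicates, with every replicate also reaching that level; inconclusive means mean inhibition reaches 70% but some replicates fall short; inactive means mean inhibition below 70%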
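Test system: S100A4 monomer protein. Medium: HEPES buffer with Ca2+, pH 7.2. Reagent: fluorescent myosin IIA peptide, 5 nM. Compound dosing: single-point compound testing. Timing: 5 min between mix addition and reading. Benchmarks: DMSO neutral and TFP positive wells.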
E-selectin induc: E-selectin induction in HUVECs, primary screen, imaging, HUVEC, immunofluorescence imaging, single point. P16581. normalized: neutral wells 0, TNF-alpha wells 100. activation, % at 7.58 µM. 0.37% of 260,000 active. AID 686992, 2013;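 active means mean E-selectin-positive cell signal at least 10% of the positive control, reached in at least 60% of replicates, without over 20% cell loss; inconclusive means no rule given, readout overlaps actives, possibly toxicity-flagged; inactive means the rest, including those meeting only one limit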
Target sequence (P16581 whole entry, looked up): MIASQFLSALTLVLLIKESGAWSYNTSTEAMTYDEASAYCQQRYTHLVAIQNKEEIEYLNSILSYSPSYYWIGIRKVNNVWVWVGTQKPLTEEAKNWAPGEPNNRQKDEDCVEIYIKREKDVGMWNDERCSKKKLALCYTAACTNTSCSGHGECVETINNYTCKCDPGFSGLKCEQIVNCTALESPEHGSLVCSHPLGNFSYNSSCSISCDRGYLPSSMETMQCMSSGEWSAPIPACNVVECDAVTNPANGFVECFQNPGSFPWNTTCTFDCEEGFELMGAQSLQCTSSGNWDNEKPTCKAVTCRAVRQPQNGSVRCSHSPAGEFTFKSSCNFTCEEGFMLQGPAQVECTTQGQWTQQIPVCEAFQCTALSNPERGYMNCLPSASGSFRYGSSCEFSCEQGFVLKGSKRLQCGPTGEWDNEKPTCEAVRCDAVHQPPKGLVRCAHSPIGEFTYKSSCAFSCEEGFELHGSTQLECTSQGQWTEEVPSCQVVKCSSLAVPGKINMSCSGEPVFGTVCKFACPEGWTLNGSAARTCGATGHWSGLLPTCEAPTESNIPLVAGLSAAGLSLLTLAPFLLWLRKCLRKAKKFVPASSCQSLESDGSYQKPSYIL
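Read-out basis: % PE-positive cells; Test system: HUVEC primary endothelial cells; Technique: immunofluorescence imaging; Dosing: single-point compound dose.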
DENV2 CPE rescue: inhibitors of DENV2 cytopathic effect, primary screen, cell-based, plate reader, single concentration; DENV2-infected cells, cytopathic effect rescue; CPE inhibition, % at 9.99 µM; 1.7% of 350,000 active; in the data active means CPE inhibition above about 20%, passing the limit was not always enough; inconclusive means no clear call, values can overlap the other calls; tested in BHK-21 cells
A number is an active result; - = inactive; ? = inconclusive; . = no result given; ! = not confirmed by another sample.

SMILES	Xi reactivation	S100A4 MyoIIA	E-selectin induc	DENV2 CPE rescue
C[C@@H]1CN([C@@H](C)CO)C(=O)Cc2cc(NS(=O)(=O)c3ccccc3)ccc2O[C@@H]1CN(C)Cc1ccc(Oc2ccccc2)cc1	-	-	-	25
COc1cccc(C(=O)Nc2ccc3c(c2)C(=O)N(C)[C@H]2CC[C@@H](CC(=O)N[C@@H](C)c4ccccc4)O[C@H]2CO3)c1	-	-	-	.
CCC(=O)N[C@@H]1CC[C@H](CCNC(=O)Nc2ccc(C(F)(F)F)cc2)O[C@H]1CO	-	92	-	-
COc1cc(CCCN2CCNC[C@@H]2c2ccccc2)cc(OC)c1OC	-	-	-	70.2
COc1ccc(NC(=O)N(C)C[C@H]2Oc3ccc(NC(=O)C4CC4)cc3CC(=O)N([C@H](C)CO)C[C@@H]2C)cc1	-	-	-	24.2
CCc1ccccc1NC(=S)N(Cc1cccnc1)Cc1ccco1	-	-	.	-
O=C(Nc1cc(F)ccc1F)N1CC(=O)N2[C@@H](CO)[C@H](c3ccc(-c4cccnc4)cc3)[C@@H]2C1	-	-	-	-
CCCCCN(C(=O)COC(=O)CSc1ccc([N+](=O)[O-])cc1)c1c(N)n(CCCC)c(=O)[nH]c1=O	-	-	-	-
Cc1noc(C)c1S(=O)(=O)Nc1ccc2c(c1)C(=O)N([C@@H](C)CO)C[C@H](C)[C@H](CN(C)C(=O)CCCN(C)C)OCCCC[C@H](C)O2	-	.	-	73
COc1cccc2c1cc1c(=O)n(CC(=O)N3CCCCCC3)nc(C)n12	-	-	.	-
Cc1ccc2c(c1)CO[C@]21O[C@H](CCO)C[C@H](O)[C@H]1O	-	-	-	44.3
COCCN(C(=O)COC(=O)CC(C)c1ccccc1)c1c(N)n(Cc2ccccc2)c(=O)[nH]c1=O (stereo not drawn)	-	-	-	31
O=C(Nc1ccc(F)cc1)N1CC(=O)N2[C@H](CO)[C@H](c3ccc(C#CC4CC4)cc3)[C@H]2C1	-	-	-	35
CCOc1ccccc1CNC(=O)c1cc2occc2n1C	-	183	-	-
C[C@H]1CN([C@@H](C)CO)C(=O)Cc2cc(NC(=O)Nc3ccc(F)cc3)ccc2O[C@H]1CN(C)S(=O)(=O)c1ccc(Cl)cc1	-	-	-	43.3
CCCNC(=O)Nc1ccc2c(c1)OC[C@@H](C)N(C(=O)C1CC1)C[C@@H](C)[C@@H](OC)CN(C)C2=O	-	-	-	-
Cc1noc(C)c1S(=O)(=O)Nc1ccc2c(c1)C(=O)N([C@H](C)CO)C[C@H](C)[C@H](CN(C)C(=O)C1CCCCC1)OCCCC[C@@H](C)O2	-	-	-	47
Cc1ccc(S(=O)(=O)N[C@H]2CC[C@H](CCNC(=O)C3CCCC3)O[C@H]2CO)cc1	-	-	-	27
Cn1c(-c2ccccc2)cc(=O)n1-c1ccccc1	-	-	-	-
C[C@@H]1CN([C@@H](C)CO)C(=O)Cc2cc(NS(=O)(=O)c3ccc(Cl)cc3)ccc2O[C@@H]1CN(C)C(=O)Nc1ccccc1	-	-	-	-
Cc1cc(N2CCN(S(=O)(=O)c3ccc4ccccc4c3)CC2)n2ncnc2n1	-	-	-	-
COc1ccc(S(=O)(=O)N(C)C[C@@H]2Oc3c(NC(=O)Nc4c(C)noc4C)cccc3C(=O)N([C@@H](C)CO)C[C@H]2C)cc1	-	.	-	.
C[C@@H]1CCCCO[C@@H](CN(C)S(=O)(=O)c2cccs2)[C@@H](C)CN([C@H](C)CO)C(=O)c2cc(NS(=O)(=O)c3ccc(Cl)cc3)ccc2O1	-	-	.	-
CCCNC(=O)N1CC2(C1)CN(C(=O)Nc1ccc(F)cc1)[C@@H](CO)c1[nH]c3cc(OC)ccc3c12	-	-	-	-
Cc1ccccc1-c1ccc([C@@H]2[C@H]3CN(C(=O)Nc4ccccc4)CCCCN3[C@H]2CO)cc1	-	-	-	61
SMILES	Xi reactivation	S100A4 MyoIIA	E-selectin induc	DENV2 CPE rescue
COCC(=O)N(C)C[C@@H]1Oc2ncc(-c3ccccc3C)cc2C(=O)N([C@@H](C)CO)C[C@@H]1C	-	-	-	-
CC1CC(C)CN(C(=O)c2nn(C)c3c2CS(=O)(=O)c2ccccc2-3)C1 (stereo not drawn)	-	-	95	-
O=C(C[C@H]1C[C@H]2c3cc(NC(=O)C4CCC4)ccc3O[C@H]2[C@@H](CO)O1)NC1CCCC1	-	-	-	-
COCC(=O)N(C)C[C@@H]1Oc2ncc(C#CC(C)(C)O)cc2C(=O)N([C@@H](C)CO)C[C@H]1C	-	-	-	-
Cc1cccc(OC(C)C(=O)N/N=C\c2ccncc2)c1 (stereo not drawn)	-	-	372	-
C[C@@H]1CN([C@H](C)CO)C(=O)c2cc(NC(=O)CCCN(C)C)ccc2O[C@@H](C)CCCCO[C@@H]1CN(C)S(=O)(=O)c1ccc(F)cc1	-	-	-	-
COc1ccc(CN2CCC[C@]3(N[C@H](c4ccc(OC)cc4)[C@@H]4C(=O)N(C)C(=O)[C@@H]43)C2=O)cc1	-	-	-	27.2
COc1ccc(CCNC(=O)C2CC3Cn4c(nc5cc(Cl)c(Cl)cc54)C3N2C)cc1 (stereo not drawn)	-	-	-	-
COc1ccccc1CN1CC(C(=O)NCCc2ccccc2Cl)CCC1=O (stereo not drawn)	-	-	.	-
CN(CC(=O)NCCCc1ccccc1)Cc1ccc(Br)cc1	-	-	-	-
C[C@@H]1CN([C@@H](C)CO)C(=O)Cc2cc(NC(=O)Nc3ccccc3)ccc2O[C@@H]1CN(C)C(=O)Nc1ccc(F)cc1	-	-	-	39.9
CCC(=O)N1C[C@H](C)[C@H](OC)CN(C)C(=O)c2ccc(NC(=O)NC(C)C)cc2OC[C@H]1C	-	-	-	69.8
COc1ccc(NC(=S)NNC(=O)COc2ccc(Cl)cc2Cl)cc1	-	.	-	.
CCCCNC(=O)C1C(c2ccc(C(F)(F)F)cc2)=Nc2ccccc2N1C(=O)c1cccc2ccccc12 (stereo not drawn)	-	-	-	28
CCCNC(=O)Nc1ccc2c(c1)OC[C@@H](C)N(S(C)(=O)=O)C[C@@H](C)[C@H](OC)CN(C)C2=O	-	-	-	43.3
C[C@H]1CCCCO[C@H](CN(C)C(=O)CCCN(C)C)[C@@H](C)CN([C@@H](C)CO)C(=O)c2cc(NS(=O)(=O)c3ccc(F)cc3)ccc2O1	-	-	-	56
C[C@H]1CN([C@@H](C)CO)S(=O)(=O)c2ccc(C3=CCCC3)cc2O[C@@H]1CN(C)C(=O)CC1CC1	-	-	-	70
C[C@@H]1CN([C@H](C)CO)C(=O)c2cc(NC(=O)Cn3cnnn3)ccc2O[C@@H]1CN(C)Cc1ccc(C(=O)Nc2ccccc2N)cc1	-	-	-	-
CCCCNc1c(-c2ccc(OC)c(SC(C)CC)c2)nc2cc(C)ccn12 (stereo not drawn)	-	-	-	-
Cc1cccc(C(=O)NCC(=O)NCC(c2cccs2)N2CCOCC2)c1 (stereo not drawn)	-	-	-	-
Cc1c(C2(O)CCCCC2)[nH]c2ccc(C#N)cc12	-	.	-	.
O=C(NCCN1CCCCC1)c1cccc2c1C(=O)c1ccc(N3CCCC3)cc1S2(=O)=O	-	-	-	-
CC(=O)N(C[C@H]1N[C@H](CO)[C@H]1c1ccc(-c2ccc(F)cc2)cc1)C(C)C	-	-	-	63.8
C[n+]1c2cc(N)ccc2cc2ccc(N)cc21	52.8	-	-	-
COc1ccc(Br)cc1S(=O)(=O)N(CC(=O)N1CCN(C)CC1)c1ccccc1	-	-	-	-
CCNc1nc(N)c(C(=O)C23CC4CC(CC(C4)C2)C3)s1	-	-	.	53

Assay outcomes as filed in PubChem.
